Assay results published in ChEMBL document CHEMBL3297654, “Synthesis, antimicrobial and cytotoxic activities, and structure-activity relationships of gypsogenin derivatives against human cancer cells” (Eur J Med Chem, 2014).
pIC50: −log10 of the molar value. ≈ marks a conversion by molar mass, not a printed value. Calls of active or inactive are those of the source. The calls are words filed in the database; no cut-off is given here.

Legend:
[1] = system: Salmonella typhimurium; test: Antimicrobial activity against Salmonella typhimurium ATCC 14028 assessed as zone of inhibition at 30 uL for 24 hrs at 37 degC by disk diffusion test; type: functional, organism-based; details: Salmonella enterica subsp. enterica serovar Typhimurium
How it was run: (§1)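 Compound (30 µL of a fresh 1000 µg/mL DMSO stock) goes into a 6 mm well cut in Mueller Hinton agar inoculated with 0.1 mL broth culture adjusted to 0.5 McFarland (about 1×10^8 cells/mL). Plates are incubated 24 h at 37 °C, then zone of inhibition diameter is measured in mm.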

[2] = system: Micrococcus luteus; test: Antimicrobial activity against Micrococcus luteus ATCC 9341 assessed as zone of inhibition at 30 uL for 24 hrs at 30 degC by disk diffusion test; type: functional, organism-based
How it was run: (§2)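 Agar well diffusion on Mueller Hinton agar seeded with 0.1 mL broth culture (18–24 h), adjusted to 0.5 McFarland (about 1×10^8 bacteria or 1×10^6 yeast cells/mL). A 6 mm well is filled with 30 µL of compound from a fresh 1000 µg/mL DMSO stock. Plates are held at 30 °C for 24 h and inhibition zone diameter is read in mm.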

[3] = system: Staphylococcus aureus; test: Antimicrobial activity against Staphylococcus aureus ATCC 25923 assessed as zone of inhibition at 30 uL for 24 hrs at 37 degC by disk diffusion test; type: functional, organism-based; how it was run: as §1
[4] = system: Staphylococcus epidermidis; test: Antimicrobial activity against Staphylococcus epidermidis ATCC 12228 assessed as zone of inhibition at 30 uL for 24 hrs at 37 degC by disk diffusion test; type: functional, organism-based; how it was run: as §1
[5] = system: Klebsiella pneumoniae; test: Antimicrobial activity against Klebsiella pneumoniae ATCC 13882 assessed as zone of inhibition at 30 uL for 24 hrs at 37 degC by disk diffusion test; type: functional, organism-based; how it was run: as §1
[6] = system: Pseudomonas aeruginosa; test: Antimicrobial activity against Pseudomonas aeruginosa ATCC 35032 assessed as zone of inhibition at 30 uL for 24 hrs at 37 degC by disk diffusion test; type: functional, organism-based; how it was run: as §1
[7] = system: Proteus vulgaris; test: Antimicrobial activity against Proteus vulgaris ATCC 33420 assessed as zone of inhibition at 30 uL for 24 hrs at 37 degC by disk diffusion test; type: functional, organism-based; how it was run: as §1
[8] = system: Enterococcus faecalis; test: Antimicrobial activity against Enterococcus faecalis ATCC 29212 assessed as zone of inhibition at 30 uL for 24 hrs at 37 degC by disk diffusion test; type: functional, organism-based; how it was run: as §1
[9] = system: Bacillus cereus; test: Antimicrobial activity against Bacillus cereus ATCC 11778 assessed as zone of inhibition at 30 uL for 24 hrs at 30 degC by disk diffusion test; type: functional; how it was run: as §2
[10] = system: Bacillus subtilis; test: Antimicrobial activity against Bacillus subtilis ATCC 6633 assessed as zone of inhibition at 30 uL for 24 hrs at 30 degC by disk diffusion test; type: functional; how it was run: as §2
[11] = system: Bacillus thuringiensis; test: Antimicrobial activity against Bacillus thuringiensis assessed as zone of inhibition at 30 uL for 24 hrs at 30 degC by disk diffusion test; type: functional; how it was run: as §2
[12] = system: Candida albicans; test: Antimicrobial activity against Candida albicans ATCC 10231 assessed as zone of inhibition at 30 uL for 24 hrs at 30 degC by disk diffusion test; type: functional, organism-based; how it was run: as §2
[13] = system: Cyberlindnera jadinii; test: Antimicrobial activity against Candida utilis ATCC 9950 assessed as zone of inhibition at 30 uL for 24 hrs at 30 degC by disk diffusion test; type: functional, organism-based; how it was run: as §2
[14] = system: Candida tropicalis; test: Antimicrobial activity against Candida tropicalis assessed as zone of inhibition at 30 uL for 24 hrs at 30 degC by disk diffusion test; type: functional, organism-based; how it was run: as §2
[15] = system: Nakaseomyces glabratus; test: Antimicrobial activity against Candida glabrata assessed as zone of inhibition at 30 uL for 24 hrs at 30 degC by disk diffusion test; type: functional, organism-based; how it was run: as §2
[16] = system: Saccharomyces cerevisiae; test: Antimicrobial activity against Saccharomyces cerevisiae ATCC 9763 assessed as zone of inhibition at 30 uL for 24 hrs at 30 degC by disk diffusion test; type: functional, organism-based; how it was run: as §2
[17] = system: Bacillus cereus; test: Antimicrobial activity against Bacillus cereus ATCC 11778 for 24 hrs by microdillution method; type: functional
How it was run: (§3)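 Broth microdilution. Compound is dissolved in DMSO (2 mg/mL) and diluted in Mueller Hinton broth as two-fold serial dilutions from 256 to 0.125 µg/mL. Bacteria are pre-grown in nutrient broth at 30 °C, and the final inoculum is about 10^6 cfu/mL. Tests are incubated 37 °C for 24 h. MIC is the lowest concentration giving complete inhibition. Streptomycin is the positive control.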

[18] = system: Bacillus subtilis; test: Antimicrobial activity against Bacillus subtilis ATCC 6633 for 24 hrs by microdillution method; type: functional; how it was run: as §3
[19] = system: Bacillus thuringiensis; test: Antimicrobial activity against Bacillus thuringiensis for 24 hrs by microdillution method; type: functional; how it was run: as §3
[20] = system: HL-60; test: Antiproliferative activity against human HL60 cells after 24 and 72 hrs by MTT assay; type: functional, cell-based
How it was run: (§4)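 ATCC human cell lines are kept in RPMI, DMEM or McCoy's 5A with 10–15% heat-inactivated FCS at 37 °C and 5% CO2. They are seeded at 1×10^4–1×10^5 cells/mL in 48-well plates and exposed to 0.5, 10, 20 or 40 µM. Viability is read by MTT (590 nm) at 24 and 72 h. Growth is expressed relative to untreated cells and IC50 is fitted, in triplicate.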

[21] = system: HT-29; test: Antiproliferative activity against human HT-29 cells after 24 and 72 hrs by MTT assay; type: functional, cell-based; how it was run: as §4
[22] = system: Caco-2; test: Antiproliferative activity against human Caco2 cells after 24 and 72 hrs by MTT assay; type: functional, cell-based; how it was run: as §4
[23] = Antiproliferative activity against human Saos2 cells after 24 and 72 hrs by MTT assay; type: functional, cell-based; details: SAOS-2; how it was run: as §4
[24] = system: MCF7; test: Antiproliferative activity against human MCF7 cells after 24 and 72 hrs by MTT assay; type: functional, cell-based; how it was run: as §4
[25] = system: HeLa; test: Antiproliferative activity against human HeLa cells after 24 and 72 hrs by MTT assay; type: functional, cell-based; how it was run: as §4
[26] = system: HL-60; test: Induction of apoptosis in human HL60 cells at 20 uM after 48 hrs by Hoechst 33258/propidium iodide staining based phase contrast microscopic analysis; type: functional
How it was run: (§5)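 Cells in 48-well plates treated with 0.5, 10, 20 or 40 µM for 24 and 48 h. Values are read at 48 h, 20 µM for test agents and 0.5 µM for controls. Staining is Hoechst 33258/propidium iodide double staining with fluorescence microscopy. Blue nuclei are viable or early-to-mid apoptotic, and pink nuclei are late apoptotic or necrotic. Apoptosis and necrosis are scored from chromatin condensation as % of cells. Cells are grown at 37 °C in 5% CO2 in RPMI, DMEM or McCoy's 5A with 10–15% heat-inactivated FCS.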

[27] = system: HT-29; test: Induction of apoptosis in human HT-29 cells at 20 uM after 48 hrs by Hoechst 33258/propidium iodide staining based phase contrast microscopic analysis; type: functional; how it was run: as §5
[28] = system: Caco-2; test: Induction of apoptosis in human Caco2 cells at 20 uM after 48 hrs by Hoechst 33258/propidium iodide staining based phase contrast microscopic analysis; type: functional; how it was run: as §5
[29] = system: SAOS-2; test: Induction of apoptosis in human Saos2 cells at 20 uM after 48 hrs by Hoechst 33258/propidium iodide staining based phase contrast microscopic analysis; type: functional; how it was run: as §5
[30] = system: MCF7; test: Induction of apoptosis in human MCF7 cells at 20 uM after 48 hrs by Hoechst 33258/propidium iodide staining based phase contrast microscopic analysis; type: functional; how it was run: as §5
[31] = system: HeLa; test: Induction of apoptosis in human HeLa cells at 20 uM after 48 hrs by Hoechst 33258/propidium iodide staining based phase contrast microscopic analysis; type: functional; how it was run: as §5
[32] = system: HL-60; test: Induction of necrosis in human HL60 cells at 20 uM after 48 hrs by Hoechst 33258/propidium iodide staining based phase contrast microscopic analysis; type: functional; how it was run: as §5
[33] = system: HT-29; test: Induction of necrosis in human HT-29 cells at 20 uM after 48 hrs by Hoechst 33258/propidium iodide staining based phase contrast microscopic analysis; type: functional; how it was run: as §5
[34] = system: Caco-2; test: Induction of necrosis in human Caco2 cells at 20 uM after 48 hrs by Hoechst 33258/propidium iodide staining based phase contrast microscopic analysis; type: functional; how it was run: as §5
[35] = system: SAOS-2; test: Induction of necrosis in human Saos2 cells at 20 uM after 48 hrs by Hoechst 33258/propidium iodide staining based […] microscopic analysis; type: functional; how it was run: as §5
[36] = system: MCF7; test: Induction of necrosis in human MCF7 cells at 20 uM after 48 hrs by Hoechst 33258/propidium iodide staining based phase contrast microscopic analysis; type: functional; how it was run: as §5
[37] = system: HeLa; test: Induction of necrosis in human HeLa cells at 20 uM after 48 hrs by Hoechst 33258/propidium iodide staining based phase contrast microscopic analysis; type: functional; how it was run: as §5
[38] = system: Escherichia coli; test: Antimicrobial activity against Escherichia coli ATCC 25922 assessed as zone of inhibition at 30 uL for 24 hrs at 37 degC by disk diffusion test; type: functional, organism-based; how it was run: as §1

MIC [19]	pIC50 [20]	pIC50 [21]	pIC50 [22]	Compound	diameter of the inhibition zone (DIZ) [1]	diameter of the inhibition zone (DIZ) [2]	diameter of the inhibition zone (DIZ) [3]	diameter of the inhibition zone (DIZ) [4]	diameter of the inhibition zone (DIZ) [5]	diameter of the inhibition zone (DIZ) [6]	diameter of the inhibition zone (DIZ) [7]	diameter of the inhibition zone (DIZ) [8]	diameter of the inhibition zone (DIZ) [9]	diameter of the inhibition zone (DIZ) [10]	diameter of the inhibition zone (DIZ) [11]	diameter of the inhibition zone (DIZ) [12]	diameter of the inhibition zone (DIZ) [13]	diameter of the inhibition zone (DIZ) [14]	diameter of the inhibition zone (DIZ) [15]	diameter of the inhibition zone (DIZ) [16]	also measured
inactive	5.21	4.82	4.44	CC1(C)CC[C@]2(C(=O)OCc3ccccc3)CC[C@]3(C)C(=CC[C@@H]4[C@@]5(C)CC[C@H](O)[C@@](C)(/C=N/NC(N)=S)[C@@H]5CC[C@]43C)[C@@H]2C1	inactive	inactive	inactive	inactive	inactive	inactive	inactive	inactive	inactive	inactive	inactive	inactive	inactive	inactive	inactive	inactive	MIC [17]: inactive; MIC [18]: inactive; pIC50 [23]: 5.16; pIC50 [24]: 5.22; pIC50 [25]: 4.63; Activity [26]: 2%; Activity [27]: 2%; Activity [28]: 4%; Activity [29]: 5%; Activity [30]: 4%; Activity [31]: 5%; Activity [32]: 64%; Activity [33]: 32%; Activity [34]: 48%; Activity [35]: 41%; Activity [36]: 63%; Activity [37]: 55%; diameter of the inhibition zone (DIZ) [38]: inactive
128 µg/mL (≈ 264 µM)	5.41	4.96	4.55	CC1(C)CC[C@]2(C(=O)O)CC[C@]3(C)C(=CC[C@@H]4[C@@]5(C)CC[C@H](O)[C@@](C)(/C=N/O)[C@@H]5CC[C@]43C)[C@@H]2C1	inactive	inactive	inactive	inactive	inactive	inactive	inactive	inactive	9 mm	11 mm	10 mm	inactive	inactive	inactive	inactive	inactive	MIC ([17]; ATCC 11778, 24 h): 128 µg/mL (≈ 264 µM); MIC ([18]; ATCC 6633, 24 h): 64 µg/mL (≈ 132 µM); pIC50 [23]: 5.10; pIC50 [24]: 5.12; pIC50 [25]: 5.06; Activity [26]: 30%; Activity [27]: 27%; Activity [28]: 23%; Activity [29]: 27%; Activity [30]: 26%; Activity [31]: 26%; Activity [32]: 3%; Activity [33]: 0.7%; Activity [34]: 3%; Activity [35]: 3%; Activity [36]: 4%; Activity [37]: 3%; diameter of the inhibition zone (DIZ) [38]: inactive
